STAT1 act = STAT1 signaling activation. AID 932. hit rate 2.6% among 200,000. activation (% of control), % at 5.5 µM. NIH 3T3 STAT1-luciferase reporter, IFN-gamma, luminescence; 100% = IFN-gamma alone, no compound;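 active = activation above the screen-wide mean activation plus 3 SD, cut at about 130% in these data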;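 also: raw ratio to IFN-gamma control signal so 100% means no change and 0% no light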
APP 5'UTR act = activates APP 5'UTR luciferase reporter; SH-SY5Y APP 5'UTR luciferase reporter, luminescence; zero percent = DMSO vehicle wells; activation, % at 2 µM; hit rate 1% among 190,000; AID 1276;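 active = activation above a set limit, based on mean plus 3 SD of controls, cut at about 140% in these data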
STAT3 activator = increases IL-6 driven STAT3 reporter signal; U3A cells, IL-6 STAT3-luciferase reporter, luminescence; 100% = signal with IL-6 EC80 alone; hit rate 0.91% among 190,000; AID 871; activation (% of control), % at 5.6 µM;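 active = activation above the screen-wide mean of compound activation plus 3 SD, cut at about 130% in these data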;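 also: 0% = background luminescence of wells with medium and substrate only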
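System – human U3A cells carrying STAT3-luciferase construct · Probe or stimulus – Interleukin-6, 33 ng/mL · Schedule – compound 1 h, then IL-6 6 h at 37 °C · Signal – luminescence from STAT3-driven luciferase reporter · Evaluation – percent of IL-6-only median luminescence · Benchmarks – IL-6-only high control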
NF-kB expr up = raises NF-kB expression in human neuronal cells; NF-kB reporter expression; stronger effect = higher value; fold change at 12.5 µM; hit rate 1.6% among 190,000; AID 1239; in the data active = fold change above about 3.3
STAT3 blocker = inhibitors of IL-6 induced STAT3 signaling; U3A cells, IL-6 STAT3-luciferase reporter, luminescence; host cell line lacks STAT1; AID 862; inhibition, % at 5.5 µM; hit rate 0.89% among 190,000;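 active = inhibition above the mean inhibition across all screened compounds plus 3 SD, cut at about 44% in these data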;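 also: 0% = DMSO only wells and 100% = 100 µM nifuroxazide control wells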
STAT1 inh = reduces IFN-gamma driven STAT1 reporter signal. NIH 3T3 STAT1-luciferase reporter, luminescence. inhibition, % at 5.5 µM. hit rate 0.35% among 200,000. AID 920;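 active = inhibition above a set limit, the mean inhibition across all tested compounds plus 3 SD, cut at about 34% in these data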;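 also: 0% = IFN-gamma with DMSO and 100% = IFN-gamma with 300 µM nifuroxazide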
* = called active by the depositor; x = no result shown. Hits are enriched below; roughly 5.1% of the tested compounds scored in any of these assays.

SMILES	STAT1 act	APP 5'UTR act	STAT3 activator	NF-kB expr up	STAT3 blocker	STAT1 inh
CN1CCN(C(=O)COc2ccc(-c3nc4ccccc4s3)cc2)CC1	55	135*	28	4.3*	85*	49*
CC1=NN(c2ccccc2)C(=O)/C1=C/c1c(O)[nH]c(=S)[nH]c1=O	86	-3	146*	1.1	-39	11
O=c1[nH]c(O)c(N=Nc2ccc3c(c2)OCCO3)c(=O)[nH]1	61	34	37	1.1	79*	41*
COc1ccc(C(=O)C2CCCN(Cc3ccsc3)C2)cc1OC (stereo not drawn)	91	12	95	1.2	11	9
O=C(Cc1ccccc1)N1CCN(C2CCCC2)CC1	104	10	114	1.1	-13	-4
Cc1cc(S(N)(=O)=O)ccc1N=Cc1c(O)n(-c2ccccc2)c(=O)[nH]c1=O	98	20	102	1.3	1	0
CN1CC(C(=O)c2ccccc2)C(C(=O)c2ccccc2)C1 (stereo not drawn)	125	82	109	4.3*	-3	-28
Cc1cc(C)cc(N2C(=O)NC(=O)/C(=C\c3cc(C)n(C)c3C)C2=O)c1	100	4	75	1.4	35	-1
CCOCCCNC(=O)C1c2cc(OC)c(OC)cc2C(=O)N2CCCCC12 (stereo not drawn)	99	-13	105	1.5	3	1
O=C1Nc2ccccc2/C1=C/c1cnc[nH]1	117	1	58	0.6	57*	-19
COc1ccc(-n2c(/C=C3\C(=O)Nc4ccccc43)nc3ccccc3c2=O)cc1	101	-11	87	0.93	18	-2
O=c1[nH]c(=S)[nH]c(O)c1N=Nc1ccc2c(c1)OCO2	130*	40	96	1.2	5	-31
Cc1cccc(N2C(=O)NC(=O)/C(=C/c3cc4c(cc3[N+](=O)[O-])OCO4)C2=O)c1	93	11	103	1.2	8	7
NCCc1nc2ccccc2s1	97	3	133*	1.1	-33	5
CCCCCCOc1ccc(CN2CCN(C)CC2)cc1	110	144*	88	1.1	19	-11
CC1=NN(c2ccccc2)C(=O)C1/C=C1/C(=O)NC(=O)N(c2cc(C)cc(C)c2)C1=O (stereo not drawn)	95	3	144*	1.4	-44	5
Cc1ccccc1-n1c(-c2ccoc2)nc2ccccc2c1=O	99	-18	92	1.3	14	-2
O=c1c2ccccc2nc(CSc2ncnc3nc[nH]c23)n1-c1ccccc1	104	6	99	3.9*	6	-4
Cc1ccc(-n2c(O)c(C=Nc3ccccc3N)c(=O)[nH]c2=O)cc1C	137*	135*	104	2.7	-1	-40
Cc1ccc(C(=O)N/C(=C\Cl)P(=O)(c2ccccc2)c2ccccc2)cc1	106	-4	97	1	3	-6
COc1ccc(OCC(=O)N2CCN(Cc3c[nH]c4ccccc34)CC2)cc1	94	-9	135*	1	-35	6
CC1=NN(c2ccccc2)C(=O)C1/C=C1/C(=O)NC(=O)N(c2cccc(C)c2)C1=O (stereo not drawn)	105	7	150*	1.2	-50	-5
COc1ccccc1N1C(=O)NC(=O)C2(Cc3cc(C)ccc3N(C)C2)C1=O (stereo not drawn)	98	-12	97	1	6	2
Cc1ccc(N=C(N(C)C)P(=O)(N(C)C)N(C)C)cc1	99	-7	104	1.1	-4	0
CC(C)C/C(=N/O)c1c[nH]c2ccccc12	93	x	134*	0.91	-32	8
SMILES	STAT1 act	APP 5'UTR act	STAT3 activator	NF-kB expr up	STAT3 blocker	STAT1 inh
CN1C(=O)C(Cc2c[nH]c3ccccc23)C(=O)N(C)C1=O	92	10	159*	1.2	-66	9
CCN(CC)C(=O)c1ccc(NC(=O)Nc2ccccc2F)cc1	42	121	32	1.6	86*	62*
COCCNP(=O)(c1ccccc1)c1nc2ccccc2s1 (stereo not drawn)	100	8	112	0.73	-8	0
CCOC(=O)C1(c2ccccc2)CCN(Cc2cccc(C(=O)O)c2)CC1	101	1	99	1.1	5	-1
O=c1[nH]c(=S)[nH]c(O)c1N=Nc1ccc(OC(F)F)cc1	147*	95	81	1.2	28	-53
CN(C)C(=S)SSC(=S)N(C)C	103	-95	109	0.17	-9	-5
CN1C(=O)C(Cc2cccc3ccccc23)C(=O)N(C)C1=O	98	20	101	0.8	1	2
NC(=S)/N=C/c1c(O)[nH]c(=O)[nH]c1=O	99	24	101	3.4*	3	0
C=CCNC(=S)/N=C/c1c(O)[nH]c(=O)[nH]c1=O	97	3	100	0.97	-1	4
O=C(c1ccc(Br)cc1)C12CN3CN(CN(C3)C1)C2	103	24	97	14*	5	-5
COc1ccccc1C1=NCc2nnc(C)n2-c2ccc(Cl)cc21	100	19	101	1.2	1	-1
CC(C)NS(=O)(=O)c1ccc(OCC(=O)N2CCN(C)CC2)cc1	99	-4	98	1.2	11	1
CC(/C=N/NC(=O)c1n[nH]c2c1CCC2)=C\c1ccccc1	122	-94	127	6.9*	-32	-24
O=c1[nH]c(=S)[nH]c(O)c1N=Nc1cc2c(cc1[N+](=O)[O-])OCO2	95	-13	99	1.1	8	4
O=C(COc1ccccc1)N1CCN(Cc2c[nH]c3ccccc23)CC1	96	-3	125	1.1	-22	5
CCCCCCn1c(O)c(C=NC2CCN(Cc3ccccc3)CC2)c(=O)[nH]c1=O	108	-20	72	0.53	33	-5
O=c1[nH]c(O)c(N=Nc2ccc(S(=O)(=O)N3CCOCC3)cc2)c(=O)[nH]1	99	-10	105	1.2	-1	-1
O=c1[nH]c(=O)n(-c2cccc3ccccc23)c(O)c1C=NCc1ccc2c(c1)OCO2	96	-7	109	0.89	-11	5
COc1ccc(-c2cc(=Nc3cccc(C(=O)O)c3)c3cc(C)ccc3o2)cc1	136*	139*	90	2.2	19	-42
Cn1c(=O)c2c(nc(N/N=C/c3c(O)n(-c4ccccc4)c(=S)[nH]c3=O)n2C)n(C)c1=O	107	-3	89	1	16	-8
Cc1cc(C(=O)N=Nc2c(O)n(C)c3ccccc23)c(C)o1	129*	76	90	2.2	11	-33
CNC(=O)c1cccn(Cc2ccc(C(F)(F)F)cc2)c1=O	65	-5	64	2.2	46*	37*
Cn1cccc1/C=C1/C(=O)NC(=O)N(Cc2ccccc2)C1=O	106	-25	135*	3	-38	-7
